The list is not random: actives were taken first. Their share in the collection is about 4.5%.
OX1R antag-1: human HCRTR1 antagonism; 0.43% of 330,000 active; CHO/OX1R cells, Fluo-8 calcium fluorescence, orexin A; AID 434989; inhibition, % at 5 µM;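 active = inhibition above its plate's threshold, mean inhibition of all tested compounds on the plate plus 3 SD, cut at about 37% in these data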;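 note: 0% = orexin A challenge wells and 100% = SB-334867-A antagonist wells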
Target sequence (O43613 whole entry, looked up): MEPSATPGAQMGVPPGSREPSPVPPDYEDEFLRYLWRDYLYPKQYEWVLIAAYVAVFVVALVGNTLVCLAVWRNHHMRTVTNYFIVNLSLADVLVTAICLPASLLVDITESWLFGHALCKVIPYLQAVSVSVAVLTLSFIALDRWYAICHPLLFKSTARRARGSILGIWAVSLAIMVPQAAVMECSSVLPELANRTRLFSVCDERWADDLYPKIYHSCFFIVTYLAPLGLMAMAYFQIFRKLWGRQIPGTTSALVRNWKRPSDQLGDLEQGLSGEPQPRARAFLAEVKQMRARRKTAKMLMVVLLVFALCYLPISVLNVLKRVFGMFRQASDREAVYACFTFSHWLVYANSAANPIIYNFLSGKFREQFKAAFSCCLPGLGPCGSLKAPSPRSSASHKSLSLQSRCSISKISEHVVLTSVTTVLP
TAAR1 ag: human TAAR1 agonism; 0.99% of 360,000 active; activation, % at 3 µM; Q96RJ0; CHO RD-HGA16 TAAR1, Fluo-8 calcium fluorescence; vehicle wells 0%, saturating PEA agonist 100%;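 active = activation above the mean activation of all test compounds in the run plus 3 SD, cut at about 38% in these data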
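System: CHO-derived RD-HGA16 cells with stable Gα16 and human TAAR1 / Times: 17-24 h plating, Fluo-8 75 min 37 °C, 30 min RT / Technique: calcium-sensitive Fluo-8 signal, excitation 470-495, emission 515-575 nm / Measure: % activation relative to PEA EC100 response / Benchmarks: DMSO and PEA EC100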
GPR7 antag: antagonists of human GPR7 (neuropeptides B/W receptor 1); GPR7-expressing cells, fluorescence antagonist assay; AID 1861; inhibition, % at 4.4 µM; 1.1% of 290,000 active; in the data active = inhibition above about 16%, passing the limit was not always enough;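 note: cells stimulated with the agonist NPW; 0% = agonist with vehicle and 100% = vehicle without agonist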
Target sequence (P48145 whole entry, looked up): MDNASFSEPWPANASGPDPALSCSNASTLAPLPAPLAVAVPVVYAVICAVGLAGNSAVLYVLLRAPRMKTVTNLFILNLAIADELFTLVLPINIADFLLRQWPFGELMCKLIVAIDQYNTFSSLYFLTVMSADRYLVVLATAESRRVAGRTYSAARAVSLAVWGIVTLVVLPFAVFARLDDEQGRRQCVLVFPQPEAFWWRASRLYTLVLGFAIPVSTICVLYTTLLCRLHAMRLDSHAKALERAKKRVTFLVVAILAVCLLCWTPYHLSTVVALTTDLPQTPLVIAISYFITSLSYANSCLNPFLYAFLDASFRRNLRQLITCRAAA
CHO parental Ca: counter-screen: ATP calcium response change in parental CHO cells; parental CHO-K1, ATP-induced calcium, Fluo-8 fluorescence; inhibition, % at 5.6 µM; 0.63% of 330,000 active;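 active = inhibition above that plate's mean sample inhibition plus 3 SD, cut at about 26% in these data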;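 note: 0% = ATP-challenged DMSO wells and 100% = DMSO wells without ATP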
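Test system: untransfected parental CHO cell line. Compound: one dose, 5.6 µM nominal. Detection: intracellular calcium via Fluo-8 no-wash fluorescent dye. Measure: % inhibition. Benchmarks: ATP-challenged DMSO wells low, unchallenged DMSO wells high.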
TAAR1 antag: human TAAR1 antagonism; Q96RJ0; CHO RD-HGA16 TAAR1, Fluo-8 calcium fluorescence, antagonist; inhibition, % at 3 µM; 1.5% of 360,000 active; AID 624466;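 active = inhibition above a per-plate cutoff, the mean inhibition of test compounds on that plate plus 3 SD, cut at about 49% in these data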;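 note: 0% = DMSO plus EC80 beta-PEA response and 100% = DMSO alone without agonist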
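Material: RD-HGA16 CHO cells with stable hTAAR1 and Gα16; Dosing: single nominal final test compound concentration of 3 µM; Schedule: seeding 17-24 h prior, 75-min 37 °C, 30-min RT dye loading; Detection: kinetic Fluo-8 calcium fluorescence measurement; Measure: % inhibition from peak post-agonist over basal fluorescence ratio; Benchmarks: vehicle and agonist controls.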
OX1R antag-2: blocks the human orexin 1 receptor; 1.8% of 330,000 active; inhibition, % at 6.6 µM; OX1R-expressing cells, FRET antagonist read-out; O43613; in the data active = inhibition mostly above about 38%, no sharp cut-off; inactive = mostly below about 40%;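 note: 0% = agonist challenge alone and 100% = reference antagonist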
TAAR1 ag conf: human TAAR1 agonism, confirmed. shares compounds with TAAR1 ag. CHO RD-HGA16 TAAR1, Fluo-8 calcium fluorescence; scaled: DMSO 0%, maximal phenethylamine 100%. activation, % at 3 µM. 82% of 2,400 active. AID 651783;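 active = activation above a cutoff set at the run's mean compound activation plus 3 SD, cut at about 39% in these data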
Ga16 nonsel ag: nonselective agonism, TAAR1 counter-screen | shares compounds with TAAR1 ag | CHO-Ga16 parental, Fluo-8 calcium fluorescence; normalized to maximal ATP response, DMSO zero | activation, % at 3 µM | 50% of 2,400 active;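 active = activation above the run cutoff, the mean activation over all tested wells plus 3 SD, cut at about 12% in these data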;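 note: 0% = DMSO wells and 100% = maximal ATP response on the peak over basal ratio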
TAAR1 desens: counter-screen for human TAAR1 agonists: agonists that desensitize TAAR1. shares compounds with TAAR1 ag. CHO RD-HGA16 hTAAR1, Fluo-8 calcium, beta-PEA response inhibition. inhibition, % at 3 µM. 46% of 2,400 active. AID 651951;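 active = inhibition above the run cutoff, the mean inhibition of all test compounds plus 3 SD, cut at about 49% in these data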;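 note: beta-PEA stimulus applied at its EC80; loss of beta-PEA calcium signal after compound pretreatment read as receptor desensitization; 0% = DMSO with beta-PEA at EC80 and 100% = DMSO alone without agonist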
Ga16 nonsel ant: nonselective Ga16 antagonist in TAAR1 agonist counter-screen; shares compounds with TAAR1 ag; CHO-Ga16 ATP-induced calcium, Fluo-8 fluorescence; inhibition, % at 3 µM; 39% of 2,400 active;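 active = inhibition above the plate's mean compound inhibition plus 3 SD, computed per plate, cut at about 22% in these data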;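 note: 0% = EC80 ATP with DMSO and 100% = DMSO wells without ATP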
* = called active by the depositor; · = no result shown.

SMILES | OX1R antag-1 | TAAR1 ag | GPR7 antag | CHO parental Ca | TAAR1 antag | OX1R antag-2 | TAAR1 ag conf | Ga16 nonsel ag | TAAR1 desens | Ga16 nonsel ant
CCc1ccc(/C=N/NC(=O)c2nnn(-c3nonc3N)c2CN2CCOCC2)cc1 | -12.2 | 62.9* | -8.1 | 0.2 | 3.2 | 22.8 | 59.1* | 52.0* | 20.1 | 16.2
Cc1onc(-c2ccccc2)c1C(=O)NNC(=S)NC(=O)/C=C/c1ccccc1 | -11.2 | 136.4* | -1.7 | -7.1 | 54.9* | -0.5 | 148.6* | 125.8* | 89.8* | 61.0*
CCOC(=O)c1c(C)[nH]c(C(=O)COC(=O)c2ccc(N3CCCC3=O)cc2)c1C | -23.9 | 4.9 | -6.8 | -8.1 | -1.6 | 9.1 | · | · | · | ·
Cc1cc(C)c(O)c(NC(=S)NC(=O)Cc2ccccc2)c1 | 6.3 | 95.4* | 18.6 | -2.6 | 72.0* | 6.3 | 85.0* | 47.7* | 54.1* | 36.8*
CC1CCCC(NC(=O)CSc2ccc(F)cc2)C1C (stereo not drawn) | -36.5 | 0.8 | 3.4 | 0.9 | 4.6 | -1.6 | · | · | · | ·
COc1cc(/C=C/C(=O)OCC(=O)N2CCCc3ccccc32)ccc1O | -15.7 | 5.1 | · | -16.3 | 21.7 | 18.6 | · | · | · | ·
COc1ccc(/C=C/C(=O)Nc2ccccc2C(F)(F)F)cc1 | -13.0 | 47.8* | 0.8 | -7.5 | 28.9 | 2.4 | 16.3 | 9.5 | 19.3 | 16.2
COc1cccc(CNS(=O)(=O)c2cc(Br)ccc2Br)c1 | · | 9.5 | · | · | 19.9 | · | · | · | · | ·
CCOc1ccc(-c2c(C(=O)N/N=C/c3ccsc3)nnn2-c2nonc2N)cc1 | -53.3 | 119.1* | -15.8 | -30.5 | 20.9 | 8.3 | 111.0* | 73.9* | 22.5 | 10.0
CCCn1cnc2c(=O)oc3ccccc3c21 | 3.1 | 4.2 | -12.1 | 11.4 | 17.2 | 31.2 | · | · | · | ·
C[C@@H]1C=CCCO[C@]12C(=O)N(Cc1ccc(Br)cc1)c1ccccc12 | · | 0.3 | · | · | -9.1 | · | · | · | · | ·
CCCCc1c(-c2ccccc2OC)ncn1Cc1ccc(-c2ccccc2)cc1 | · | 7.7 | · | · | 17.9 | · | · | · | · | ·
CCOc1ccc(-c2c(C(=O)N/N=C(\C)c3ccco3)nnn2-c2nonc2N)cc1 | -11.7 | 115.0* | -13.6 | -9.7 | 1.0 | 14.0 | 101.3* | 66.6* | 18.3 | 9.5
Cn1cccc1/C=C1\CCC/C(=C\c2cccn2C)C1=O | 92.5* | 164.7* | -6.7 | 70.1* | 88.4* | 24.8 | 33.0 | 36.2* | 35.7 | 46.1*
OC(CNC1CCCC1)COc1ccc(-c2ccccc2)cc1 (stereo not drawn) | 2.4 | 13.3 | 2.9 | -3.3 | 0.5 | 4.6 | · | · | · | ·
CCN1CCN(c2ccc(Cl)cc2NC(=O)c2ccc(-n3nc(C)cc3C)cc2)CC1 | -19.5 | 4.9 | · | -13.1 | -5.2 | 10.2 | · | · | · | ·
Cc1ccc(NC(=O)CN2C(=O)S/C(=C/c3ccc(O)c([N+](=O)[O-])c3)C2=O)cc1C | · | 90.9* | 6.2 | · | 80.4* | · | 18.9 | 6.8 | 0.0 | 8.1
Cc1cccc(-n2c(C)cc(/C=C3\C(=N)N4N=C(CC(C)C)SC4=NC3=O)c2C)c1 | -1.7 | 1.5 | -2.3 | -15.1 | 9.1 | 12.2 | · | · | · | ·
O=C(NNC(=O)c1cc(-c2ccc(Cl)cc2)nc2ccccc12)c1csc(N2CCOCC2)n1 | -10.4 | 7.3 | · | -13.6 | 36.4 | 14.6 | · | · | · | ·
O=C(Nc1nnc(-c2ccccc2)o1)c1ccc(Cl)cc1 | 1.0 | 76.3* | -14.9 | -7.1 | 24.8 | 23.3 | 18.7 | 16.3* | 7.8 | 14.5
COc1ccc(CC(=O)NC(=S)Nc2cccc(CO)c2)cc1 | -12.8 | 78.6* | · | -4.4 | 0.4 | 2.0 | 83.2* | 55.4* | 29.3 | 16.1
Cc1nc([N+](=O)[O-])c(Br)n1CC(=O)c1ccc(Cl)cc1 | -24.5 | 6.0 | -0.9 | -7.6 | -19.7 | 40.2 | · | · | · | ·
CN(C)CCCN(C(=O)c1ccc(S(=O)(=O)N(C)C2CCCCC2)cc1)c1nc2ccc(F)cc2s1 | -15.4 | 47.0* | 18.6 | -21.5 | 20.0 | 5.3 | 48.6* | 21.9* | 48.9* | 32.5*
C=CCNCCCCOc1ccc(OCc2ccccc2)cc1 | -10.0 | 53.4* | 13.0 | -5.5 | 21.8 | 7.0 | 70.1* | 14.9* | 37.3 | 16.6
Cc1c(Cl)cccc1NC(=S)N1CCc2ccccc2C1 | -14.4 | 74.4* | 15.1 | -7.4 | 42.8 | 4.9 | 68.5* | 0.1 | 29.6 | 6.9
SMILES | OX1R antag-1 | TAAR1 ag | GPR7 antag | CHO parental Ca | TAAR1 antag | OX1R antag-2 | TAAR1 ag conf | Ga16 nonsel ag | TAAR1 desens | Ga16 nonsel ant
COc1ccc(CC(=O)NC(=S)Nc2cccc(C)c2)cc1 | -1.0 | 81.7* | · | 0.8 | 49.4* | -7.3 | 70.9* | 50.2* | 52.0* | 45.0*
Cc1cc(N/N=C/c2ccccc2F)nc(NCc2ccccc2)n1 | -26.9 | -0.5 | -11.0 | -15.3 | -5.5 | 0.4 | · | · | · | ·
COc1cc2[nH]c(C(=O)N3CCc4ccccc4C3)cc2c(OC)c1OC | -17.6 | 44.1* | -9.2 | -24.8 | -12.0 | -0.9 | 71.9* | 4.7 | 16.9 | 7.6
CC(C)CC1=NN2C(=N)/C(=C\c3coc4ccccc4c3=O)C(=O)N=C2S1 | · | 354.7* | -9.7 | · | 104.2* | · | 148.9* | 131.0* | 82.0* | 80.0*
O=c1c2cc(F)ccc2sn1-c1ccccc1Cl | · | 32.2 | · | · | -14.1 | · | · | · | · | ·
O=C(c1cccnc1)N1CCc2ccccc2C1 | -5.0 | 59.4* | 3.5 | -3.6 | -5.7 | 26.2 | 40.3* | 1.9 | 3.1 | 7.8
CC(=O)Nc1ccc(Sc2ccc([N+](=O)[O-])o2)cc1 | · | 2.2 | · | · | -3.9 | · | · | · | · | ·
CCCCCCCCN1C(=O)[C@@H](CC(=O)NCCC(C)C)C[C@@]2(C(=O)OC)C1=C[C@H](C(C)(C)C)O[C@@H]2C | · | -1.2 | · | · | -17.3 | · | · | · | · | ·
COc1cc(C2c3cc4c(cc3OC(NCCc3ccccc3)C2C)OCO4)cc(OC)c1OC (stereo not drawn) | · | 96.9* | · | · | 91.1* | · | 97.1* | 5.2 | 99.6* | 8.3
COC(=O)c1sccc1S(=O)(=O)Nc1ccc(C(O)(C(F)(F)F)C(F)(F)F)cc1 | · | 169.1* | · | · | 103.5* | · | 141.8* | 112.8* | 102.8* | 83.5*
O=C(C[C@@H]1CC[C@H](NC(=O)c2ccc3c(c2)OCO3)[C@@H](CO)O1)NCc1ccc(F)cc1 | · | 0.6 | · | · | 0.7 | · | · | · | · | ·
